Test results from PMC2912410 (Bioconjugate chemistry, 2010).
“Also recorded” adds a separate entry of the source. Values belong to the molecule of their own block, whether it stands above or below them.

Key:
P2Y1 receptor = details: competitive antagonist of the P2Y1 receptor; cited from earlier work
human platelets = assay: ADP-induced aggregation of human washed platelets; format: cell-based; details: 1 μM, ADP 5 μM
Summary of the method: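 Washed human platelets: donor blood spun 175×g, 15 min, 37 °C; platelet-rich plasma spun 1570×g, 15 min; pellet washed twice in Tyrode's (pH 7.3, 0.35% human serum albumin); resuspended 3×10^5/μL with 0.02 U/mL apyrase, kept at 37 °C. Extent measured as maximum curve height above baseline.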

hP2Y1 receptor = hP2Y1 receptor (Homo sapiens, UniProt P47900); assay: [125I]MRS2500 radioligand binding at hP2Y1 receptor in Sf9 insect cell membranes; details: for binding to the P2Y1 receptor (in words): [125I]MRS2500 binding; for fold weaker in binding than shortest homologue 20: comparison of Ki values
Chain of hP2Y1 receptor (P47900 whole entry): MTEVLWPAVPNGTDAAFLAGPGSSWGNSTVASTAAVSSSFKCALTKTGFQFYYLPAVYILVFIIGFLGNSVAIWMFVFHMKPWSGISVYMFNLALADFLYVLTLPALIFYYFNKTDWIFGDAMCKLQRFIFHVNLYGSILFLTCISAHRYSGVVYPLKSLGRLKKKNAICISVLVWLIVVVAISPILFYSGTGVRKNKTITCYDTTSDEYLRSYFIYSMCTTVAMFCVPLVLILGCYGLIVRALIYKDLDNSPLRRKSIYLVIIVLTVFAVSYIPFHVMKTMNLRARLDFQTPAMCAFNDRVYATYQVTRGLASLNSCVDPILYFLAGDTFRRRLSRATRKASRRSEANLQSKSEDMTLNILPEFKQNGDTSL

Molecule: CNc1ncnc2c1ncn2[C@H]1C[C@H](OP(=O)(O)O)[C@@H](COP(=O)(O)O)O1 [Compound 1, N^6-methyl-2′-deoxyadenosine-3′,5′-bisphosphate]
Kb (P2Y1 receptor): 102 nM

Molecule: CNc1nc(I)nc2c1ncn2[C@H]1C[C@H](OP(=O)(O)O)[C@]2(COP(=O)(O)O)C[C@H]12 [Compound 2, (1′R,2′S,4′S,5′S)-4-(2-iodo-6-methylamino-purin-9-yl)-1-[(phosphato)-methyl]-2-(phosphato)-bicyclo[3.1.0]hexane]
inhibition of platelet aggregation (in words) (human platelets): completely inhibited aggregation

Molecule: CNc1nc(C#CCCCC(=O)NCCNC(=O)CCCCCNC(=O)CCCCC2SCC3NC(=O)NC32)nc2c1ncn2[C@H]1C[C@H](OP(=O)(O)O)[C@]2(COP(=O)(O)O)C[C@H]12 (stereo partly drawn) [Compound 18, (1'R,2'S,4'S,5'S)-4-{2-[6-(6-Oxo-6-(2-(6-(5-(2-oxohexahydro-1H-thieno[3,4-d]imidazol-4-yl)pentanamido)hexanamido)ethylamino)hex-1-ynyl)]-6-methylaminopurin-9-yl}-1-[(phosphato)-methyl]-2-(phosphato)-bicyclo[3.1.0]hexane]
binding to the P2Y1 receptor (in words) (hP2Y1 receptor): more potent in binding than the shorter analogue 17

fold weaker in binding than shortest homologue 20 (hP2Y1 receptor): 20 – 30 fold
Molecule: CNc1nc(C#CCCCCc2cn(CCNC(C)=O)nn2)nc2c1ncn2[C@H]1C[C@H](OP(=O)(O)O)[C@]2(COP(=O)(O)O)C[C@H]12 [Compound 22, (1'R,2'S,4'S,5'S)-4-{2-[(6-(2-Acetamidoethyl)-1H-1,2,3-triazol-4-yl)-hex-1-yn-1-yl]-6-methylaminopurin-9-yl}-1-[(phosphato)-methyl]-2-(phosphato)-bicyclo[3.1.0]hexane]

fold weaker in binding than shortest homologue 20 (hP2Y1 receptor): 20 – 30 fold
Molecule: CNc1nc(C#CCCCCCc2cn(CCNC(C)=O)nn2)nc2c1ncn2[C@H]1C[C@H](OP(=O)(O)O)[C@]2(COP(=O)(O)O)C[C@H]12 [Compound 23, (1'R,2'S,4'S,5'S)-4-{2-[(7-(2-Acetamidoethyl)-1H-1,2,3-triazol-4-yl)-hept-1-yn-1-yl]-6-methylaminopurin-9-yl}-1-[(phosphato)-methyl]-2-(phosphato)-bicyclo[3.1.0]hexane]

Molecule: (1'R,2'S,4'S,5'S)-4-{2-[(6-(6-(4-(Fluorosulfonyl)phenethylamino)-6-oxohex-1-ynyl)]-6-methylaminopurin-9-yl}-1-[(phosphato)-methyl]-2-(phosphato)-bicyclo[3.1.0]hexane [Compound 19]
binding to the P2Y1 receptor (in words) (hP2Y1 receptor): not appreciably potent; also recorded: weak in binding

binding to the P2Y1 receptor (in words) (hP2Y1 receptor): weak in binding
Molecule: (1'R,2'S,4'S,5'S)-4-{2-[(6-(6-Oxo-6-(2-(5-(2-oxohexahydro-1H-thieno[3,4-d]imidazol-4-yl)pentanamido)ethylamino)hex-1-ynyl)-1-propynyl]-6-methylaminopurin-9-yl}-1-[(phosphato)-methyl]-2-(phosphato)-bicyclo[3.1.0]hexane [Compound 17]
